Assays:
[1] = target: T1, tyrosinase (TYR) (Agaricus bisporus, UniProt C7FF04); assay: ANS fluorescence assay; type: binding; conditions: 6f 60 µM (533 nm at 0 µM)
[2] = target: T1, tyrosinase (TYR); assay: Kinetic analysis of TYR; type: biochemical; conditions: Lineweaver-Burk plot
[3] = target: T1, tyrosinase (TYR); assay: CD spectroscopy of TYR secondary structure; type: binding; conditions: molar ratio 1:6
[4] = target: T1, tyrosinase (TYR); assay: Fluorescence quenching titration of TYR; type: binding
[5] = system: HEK-293 cells; assay: CCK-8 cell viability assay; type: cell-based, human; conditions: in words
How it was run: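 Log-phase HEK-293 cells were seeded at 1 × 10^5 cells/well and held at 37 °C for 24 h. They were then exposed for 24 h to test compound at 4, 12, 36 or 108 µM, prepared in PBS. Wells were washed twice with PBS, and medium containing 10 % CCK-8 was added. Absorbance at 450 nm was read after 2 h.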

[6] = target: T1, tyrosinase (TYR); assay: UV spectra measurement of TYR with inhibitor; type: binding

T1 sequence (C7FF04 1-392): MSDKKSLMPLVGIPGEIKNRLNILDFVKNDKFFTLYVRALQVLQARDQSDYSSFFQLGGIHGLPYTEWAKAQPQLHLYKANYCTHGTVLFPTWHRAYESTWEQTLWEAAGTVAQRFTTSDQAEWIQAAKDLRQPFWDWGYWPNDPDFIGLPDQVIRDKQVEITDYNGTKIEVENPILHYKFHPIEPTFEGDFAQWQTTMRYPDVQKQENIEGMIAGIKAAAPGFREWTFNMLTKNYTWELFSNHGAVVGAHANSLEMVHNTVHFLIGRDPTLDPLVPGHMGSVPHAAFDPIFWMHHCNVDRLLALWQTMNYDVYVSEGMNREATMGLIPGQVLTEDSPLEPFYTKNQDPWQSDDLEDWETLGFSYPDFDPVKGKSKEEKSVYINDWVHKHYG

**Q.** With `CCCc1cc(=O)oc2cc(OCc3cc(=O)c(O)co3)ccc12` [Compound 6f] as the molecule, how does the “maximum emission wavelength of ANS-TYR fluorescence” value [1] read?
**A.** 500 nm

**Q.** What about the inhibition type [2] of the same molecule?
**A.** mixed-type inhibitor

**Q.** And the “α-Helix content of TYR” value [3]?
**A.** 32.50%

**Q.** And the “β-Turn content of TYR” value [3]?
**A.** 17.20%

**Q.** And the “β-sheet content of TYR” value [3]?
**A.** 17.50%

**Q.** What about the “quenching constant Kq” value ([4]; Stern-Volmer plot) of the same molecule?
**A.** 3.95 × 10^12 L/mol S^-1

**Q.** And the “number of binding sites n” value ([4]; double reciprocal equation)?
**A.** 1.12

**Q.** What about the “mode of action on TYR (quenching type)” value ([4]; multispectral experiments) of the same molecule?
**A.** static quenching

**Q.** What about the cytotoxicity [5] of the same molecule?
**A.** low cytotoxicity

**Q.** What about the “effect on the UV absorption peak of TYR at 280 nm” value [6] of the same molecule?
**A.** significantly reduced the absorption peak of TYR at 280 nm
